Compound activity as filed in PubChem.
An excerpt weighted towards active compounds, which were near 2% of everything screened.
PLCg1 inh: PLC-gamma1 (human) inhibition, primary screen. purified PLC-gamma1, fluorogenic substrate, fluorescence. inhibition, % at 12.2 µM. 370,000 tested, 0.84% active. P19174
IMP-1 inhibitor: blocks Pseudomonas aeruginosa IMP-1 metallo-beta-lactamase. purified IMP-1, nitrocefin hydrolysis, epi-absorbance fluorescence. inhibition, % at 5.6 µM. 290,000 tested, 0.45% active. AID 1556;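 active means inhibition above the mean plus 3 SD of all compounds in the same screening run, cut at about 4.5% in these data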;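 further: 0% = IMP-1 with DMSO and 100% = DMSO wells lacking enzyme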
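System: purified IMP-1 / Input: IMP-1 dispensed at 0.2 nM / Medium: 50 mM HEPES pH 7.1, 50 µM ZnSO4, 0.05% Brij 35 / Timing: 15 min enzyme–compound preincubation, then 25 min nitrocefin reaction, 25 °C / Technique: plate fluorescence quenching by hydrolysis product, ex 480/em 530 nm / Repeats: singlicate testing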
PvdQ acylase: P. aeruginosa PvdQ acylase inhibition | purified PvdQ acylase, fluorescence plate reader | inhibition, % at 10 µM | 340,000 tested, 0.063% active | AID 488965; in the data active means inhibition above about 30%, passing the limit was not always enough;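 further: 0% = vehicle neutral wells and 100% = reference inhibitor wells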
PLC-beta3 inh: PLC-beta3 (human) inhibition, primary screen. Q01970. Purified PLC-beta3, fluorogenic substrate, fluorescence. inhibition, % at 12.2 µM. 370,000 tested, 0.18% active. AID 720704; in the data active means inhibition above about 11%;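 further: 0% = median of compound wells on plate and 100% = full blocker control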
VIM-2 inhibitor: inhibitors of Pseudomonas aeruginosa VIM-2 metallo-beta-lactamase. purified VIM-2, nitrocefin hydrolysis, epi-absorbance fluorescence. inhibition, % at 5.6 µM. 290,000 tested, 0.89% active. AID 1527;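 active means inhibition above the mean of all tested compounds plus 3 SD, cutoff set per screening run, cut at about 7.5% in these data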;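 further: red hydrolysis product quenches plate fluorescence so inhibitors raise well fluorescence; 0% = enzyme with DMSO and 100% = DMSO without enzyme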
PLCgamma1 ctr: inhibits human PLC-gamma1 in PLC-beta3 counter-screen | AID 743258 | shares compounds with PLCg1 inh | purified PLC-gamma1, fluorogenic substrate, fluorescence | inhibition, % at 12.3 µM | 3,300 tested, 3.1% active
PLCb3 confirm: confirmation of human PLC-beta3 inhibitors; shares compounds with PLCg1 inh; purified PLC-beta3, fluorogenic substrate fluorescence; inhibition, % at 12.3 µM; 3,300 tested, 1% active; AID 743261; in the data active means inhibition above about 11%
Numbers without * were called inactive; / = no result shown. Unless noted, no stated cut-off is given here; in the data, active means inhibition above about 9.5%; inactive means the rest.

SMILES	PLCg1 inh	IMP-1 inhibitor	PvdQ acylase	PLC-beta3 inh	VIM-2 inhibitor	PLCgamma1 ctr	PLCb3 confirm
O=C(NN=C(c1ccccc1)c1ccccn1)c1ccccc1	9.7*	/	-20.0	0.4	/	0.2	1.0
COC(=O)[C@]12C[C@H](CC(=O)NCc3cccc(C(F)(F)F)c3)C(=O)N(CCc3ccc(OC)c(OC)c3)C1=C[C@H](COCc1ccccc1)O[C@@H]2C	-0.8	/	/	2.6	/	/	/
Cc1ccc(-c2n[nH]c(=S)n2/N=C/C=C/c2ccccc2[N+](=O)[O-])cc1	0.4	-2.9	0.5	0.2	-5.2	/	/
CCOC(=O)c1c(NC(=O)C2CCCN(S(=O)(=O)c3ccc(C)cc3)C2)sc2c1CCCC2 (stereo unspecified)	14.8*	-0.5	-10.7	1.2	-2.2	-6.2	-1.8
c1ccc(-c2csc3ncnc(NCCCN4CCOCC4)c23)cc1	-0.1	-0.5	-12.2	1.5	1.0	/	/
CCN(CC(=O)Nc1cccc(S(=O)(=O)N2CCCC2)c1)CC(=O)Nc1ccccc1OC	-1.6	-3.0	-6.1	-5.1	-5.0	/	/
COCCCNC(=O)CS(=O)Cc1nc(-c2cccc(OC)c2)oc1C (stereo unspecified)	66.1*	2.9	-14.9	3.5	-0.2	-4.0	-1.6
Cc1ccc2c(CSc3nncn3C)cc(=O)oc2c1C	10.9*	-1.9	1.1	4.5	5.6	-9.2	-0.7
CCC[C@H]1[C@@H](NC(=O)NCC)CC[C@@]23CCCN2C(=O)CCC[C@@H]13	2.1	/	/	5.8	/	/	/
COc1cc(S(=O)(=O)Nc2ccccc2C)ccc1NC(=O)c1ccncc1	1.0	-4.6	-15.7	1.3	2.1	/	/
Cc1ccccc1NC(=O)N1CCCC(c2nc(-c3ccc(C(C)C)cc3)no2)C1 (stereo unspecified)	10.1*	-4.5	1.2	3.0	-0.3	-5.0	-2.5
Cc1cccc2cc(CN(Cc3cccnc3)C(=O)c3ccncc3)c(=O)[nH]c12	-3.8	-3.0	1.4	-2.0	-1.2	/	/
COC(=O)C1=C(C)N(C)C(=NCc2ccc3c(c2)OCO3)NC1c1cccc(Cl)c1 (stereo unspecified)	1.0	/	/	1.0	/	/	/
CCN(c1ccccc1)S(=O)(=O)c1ccc(Cl)c(C(=O)NCC2CCCO2)c1 (stereo unspecified)	12.5*	-2.7	2.5	-2.7	-1.7	-5.6	-2.3
COC(=O)C(NC(=O)c1ccccc1C)(Nc1ncc(S(=O)(=O)c2ccc([N+](=O)[O-])cc2)s1)C(F)(F)F (stereo unspecified)	12.1*	-4.2	-16.3	8.6	-3.7	-0.5	-0.3
Cc1ccc(NC(=O)OCCCN2C(=O)CCC23CCC(C)CC3)cc1C (stereo unspecified)	3.2	/	/	2.8	/	/	/
C=CCN=C1NC(c2ccc(C(F)(F)F)cc2)C(C(=O)OC)=C(C)N1C (stereo unspecified)	-2.0	/	/	-2.4	/	/	/
Cc1ccsc1C(=O)N1CCCC(C)(C(=O)NS(=O)(=O)C2CC2)C1 (stereo unspecified)	9.8*	/	/	5.0	/	-0.2	3.1
O=C(NC1CCCC1)C(c1ccccc1)N(C(=O)c1csnn1)c1ccccc1F (stereo unspecified)	9.9*	-2.0	1.8	5.6	-2.3	2.1	-3.4
CCOC(=O)[C@@]12CCCC=C1N(CCc1ccc(Cl)cc1)C(=O)[C@H]2CC(=O)NCc1ccccc1	2.5	/	/	1.8	/	/	/
CCc1cc(=O)oc2c(C)c(OCC(=O)NCCCN3CCOCC3)ccc12	-12.7	-3.6	2.2	-23.1	7.2	/	/
CCC(C)(C(=O)NC1CCCC1)N(Cc1cccs1)C(=O)c1ccccn1 (stereo unspecified)	10.3*	-4.3	-9.4	-1.4	-2.7	-6.6	-3.0
CCOP(=O)(OCC)C(NC(=O)Nc1ccccc1)C(N)=O (stereo unspecified)	3.3	-4.9	13.2	11.1*	-3.4	-7.8	-2.3
COC(=O)[C@]12C[C@H](CC(=O)N3CCCC3)C(=O)N(CCc3ccc(OC)c(OC)c3)C1=C[C@H](COCc1ccccc1)O[C@@H]2C	0.0	/	/	2.0	/	/	/
O=C(NCCCN1CCCCCC1)c1ccc2c(Cl)c3c(nc2c1)CCCC3	-3.1	-3.6	-8.3	-8.2	0.5	/	/
SMILES	PLCg1 inh	IMP-1 inhibitor	PvdQ acylase	PLC-beta3 inh	VIM-2 inhibitor	PLCgamma1 ctr	PLCb3 confirm
COc1ccc(CCNC(=O)Nc2nc(C(N)Cc3ccccc3)cs2)cc1OC (stereo unspecified)	9.6*	/	/	6.7	/	-4.2	0.9
COc1ccc(CC(=O)N2CCN(C(=O)c3ccc4nc(C)n(C5CCCC5)c4c3)CC2)cc1	0.0	/	/	1.2	/	/	/
Cc1ccc(C(C)C)cc1NC(=O)Nc1ccc([N+](=O)[O-])cc1	5.1	-1.2	-15.7	11.7*	-0.5	5.0	10.1
COc1ccc(C(=O)N/N=C(\c2ccccc2)c2ccccn2)cc1	5.2	-2.6	9.2	3.0	-4.3	/	/
O=C(CCn1c(=S)oc2ccccc21)Nc1cccc(O)c1	7.9	-3.0	-13.3	11.6*	-2.4	-4.4	-4.7
COc1ccc(NC(=O)CN(C)C2CCCCC2)c([N+](=O)[O-])c1	12.0*	-4.0	-23.8	-1.2	-2.6	2.3	2.6
Oc1c(N=NC(=S)Nc2ccccc2F)c2ccccc2n1Cc1ccc(F)cc1	10.1*	-1.1	-4.6	9.8	-1.6	-1.7	-3.8
COc1ccccc1N1CCN(C(c2cccs2)c2nnnn2C2CCCC2)CC1 (stereo unspecified)	9.9*	1.3	-1.0	2.1	-2.5	1.1	0.8
Cc1cccc(NC2=CC(=O)CC(C)(C)C2)c1C	9.8*	-3.4	-0.3	5.6	0.1	6.2	1.1
CC(c1ccccc1)N1CC[C@H]2C=CC[C@@H](C(=O)Nc3cccc(Cl)c3)[C@H]2C1=O (stereo partly specified)	-0.8	/	/	-0.8	/	/	/
COc1ccc(Cn2cc(CN3[C@@H](c4ccccc4)COc4cc(Br)ccc4S3(=O)=O)nn2)cc1	1.8	/	/	2.7	/	/	/
Cc1cccc(Nc2nnc(SCc3cn4ccsc4n3)s2)c1	10.2*	-2.2	5.8	0.6	-2.5	0.9	-1.4
COc1ccc(-c2cc(C3CCNCC3)[nH]n2)cc1	16.4*	-2.1	-13.9	-1.1	-2.9	8.3	1.3
COCCNC(=O)c1cn(C)c(=O)c2cc(OC)c(OC)cc12	2.8	-2.9	-5.7	5.3	1.5	/	/
O=C(Cc1ccccc1)Nc1cccc(NC(=O)c2cccs2)c1	11.2*	-1.1	-11.4	4.3	0.9	-3.5	-0.9
CCC(=O)NCCc1nc2ccccc2n1Cc1ccc(C)cc1	19.3*	0.1	-15.6	-1.8	0.0	-8.2	-4.8
CC1CCC(NC(=O)CCN2C(=O)C3CC=CCC3C2=O)CC1 (stereo unspecified)	12.1*	/	-8.7	0.3	/	-1.6	1.4
Cc1ccc2c(c1)-c1c(cnn1CC(=O)NCCc1ccccc1F)CO2	0.2	/	/	1.7	/	/	/
CCCn1c2ccc(F)cc2c2nnc(SCCN3CCCCC3)nc21	2.9	-1.3	-17.0	-6.9	5.2	/	/
CCOc1ccc(C(=O)Oc2cc(C)[nH]c(=O)c2[N+](=O)[O-])cc1OCC	10.2*	-2.7	-8.5	2.0	0.1	5.5	4.2
O=c1cc(CSc2nnc(Nc3ccccc3)s2)nc2sccn12	-14.7	-2.2	-10.6	-22.2	-0.7	/	/
CC1=NN(c2ccccc2)C(=O)/C1=C/c1ccc[nH]1	2.8	-1.3	-12.4	5.4	-1.2	/	/
Nc1ccn([C@H]2CS[C@@H](CO)O2)c(=O)n1	-1.6	/	-15.3	0.4	/	/	/
